Experimental data published in PMC12123436 (RSC Chemical Biology, 2025).

What was measured:
[1] = test system: HEK293 cells; experiment: MTT; type: cell-based; details: for IC50: read-out: IC50,dark, 4 h incubation in dark, dark 20 min, then 16 h dark
How it was run: (§1)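 In an MTT assay, cells were incubated with test compound in the dark for 4 h. They were then kept dark or irradiated at 450 nm (10 mW cm−2) for 20 min, and held a further 16 h in the dark. IC50 values were obtained under dark and light conditions, and the phototoxicity index was taken as IC50,dark/IC50,light.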

[2] = Photophysical; type: physicochemical; details: for λem: λex = 350 nm; for τo: λex = 375 nm
[3] = test system: U87-MG cells; experiment: MTT; type: cell-based, human; details: for IC50: read-out: IC50,dark, 4 h incubation in dark, dark 20 min, then 16 h dark
How it was run: as §1

[4] = test system: MCF-7 cells; experiment: MTT; type: cell-based; details: for IC50: read-out: IC50,dark, 4 h incubation in dark, dark 20 min, then 16 h dark
How it was run: as §1

[5] = Singlet oxygen quantum yield with 1,3-diphenylisobenzofuran as scavenger; type: physicochemical; details: aerated CH3CN, 298 K, λex = 450 nm
[6] = Phosphorogenic response towards BCN-OH; type: physicochemical; details: 10 μM, BCN-OH 500 μM, aerated PBS/DMSO (9:1), dark 16 h; for λem after incubation with BCN-OH: λex = 350 nm
How it was run: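 Test compound (10 μM) was incubated with excess BCN-OH (500 μM) in aerated PBS/DMSO (9:1, v/v) at 298 K in the dark for 16 h. Emission was recorded with λex 350 nm, and I/Io was taken as intensity with versus without BCN-OH. Lifetimes were measured at emission maxima (λex 375 nm).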

[7] = Emission response upon photoirradiation at 450 nm; type: physicochemical; details: for Emission lifetime τ after photoirradiation / λem after photoirradiation: 10 μM, aerated PBS/DMSO (9:1), 450 nm (10 mW cm−2) 20 min; for λem after photoirradiation: λex = 350 nm
How it was run: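 Test compound (10 μM) in aerated PBS/DMSO (9:1, v/v) was irradiated at 450 nm (10 mW cm−2) for 20 min at 298 K. Photoproducts were followed by RP-HPLC and identified by ESI-MS. Emission was recorded before and after irradiation (λex 350 nm), and I/Io was taken as the ratio of these intensities. Lifetimes were measured at emission maxima (λex 375 nm).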

[8] = test system: MCF-7 cells; experiment: Cellular uptake by ICP-MS; type: cell-based; details: 5 µM, 4 h, 37°C
[9] = test system: U87-MG cells; experiment: Cellular uptake mechanism studies; type: cell-based, human; details: 20 µM, 1 h
[10] = test system: U87-MG cells; experiment: Annexin V/propidium iodide flow cytometry; type: cell-based, human; details: 1 μM, 4 h, photoirradiation at 450 nm (10 mW cm−2) 20 min
How it was run: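 Cells were pretreated with test compound (1 μM, 4 h), then kept unirradiated or continuously irradiated at 450 nm (10 mW cm−2) for 20 min. They were stained for 15 min with Alexa Fluor 647–Annexin V (λex 638 nm) and propidium iodide (100 μg mL−1 stock; λex 561 nm). Analysis was by flow cytometry.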

[11] = test system: HEK293 cells; experiment: Cellular uptake by ICP-MS; type: cell-based; details: 5 µM, 4 h, 37°C
[12] = test system: U87-MG cells; experiment: Cell death mechanism studies by LSCM; type: cell-based, human; details: 5 μM, 4 h
How it was run: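 For mitochondrial membrane potential, live cells were pretreated with test compound (5 μM, 4 h), then left unirradiated or irradiated at 450 nm (10 mW cm−2) for 20 min. They were stained with rhodamine 123 (5 μM, 15 min) and imaged by confocal microscopy (λex 488 nm, λem 500–550 nm).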

[13] = test system: U87-MG cells; experiment: Cellular uptake by ICP-MS; type: cell-based, human; details: 5 µM, 4 h, 37°C
[14] = potassium phosphate buffer (50 mM, pH 7.4)/CH3CN (1:1), 298 K
[15] = + RGD peptide pretreatment (50 µM, 30 min)

With [Ir(pqe)2(bpy-CONH2)](PF6) [complex 4] the “PI (IC50,dark/IC50,light)” value [1] was 100, the IC50 [1] was 5 ± 0.1 µM and the λem ([2]; CH3CN, 298 K) was 631 nm. For the same substance, the τo ([2]; CH3CN, 298 K) was 0.67 μs, the τo ([2]; EtOH/MeOH (4:1) glass, 77 K) was 4.23 μs and the Φem [2, 14] was 0.02. For the same substance, the λem [2, 14] was 648 nm, the τo [2, 14] was 0.34 μs and the “PI (IC50,dark/IC50,light)” value [3] was 103. The IC50 [3] was 4.1 ± 0.2 µM, the “PI (IC50,dark/IC50,light)” value [4] was 105 and the IC50 [4] was 4.2 ± 0.1 µM.

In the case of “[Ir(pqe)2(bpy-CONH-S-Tz-Cl)](PF6) [complex 1]”, the “1O2 quantum yield (ΦΔ)” value [5] is reported as 0.55, the λem ([2]; CH3CN, 298 K) is reported as 632 nm and the τo ([2]; CH3CN, 298 K) is reported as 0.68 μs. For the same substance, the τo ([2]; EtOH/MeOH (4:1) glass, 77 K) was 4.25 μs, the Φem [2, 14] was 0.002 and the λem [2, 14] was 650 nm. It also gave a τo [2, 14] of 0.23 μs.

With “[Ir(pqe)2(bpy-CONH-S-Tz-S-Et)](PF6) [complex 2]” the “PI (IC50,dark/IC50,light)” value [1] was 133, the IC50 [1] was 12 ± 1 µM and the “1O2 quantum yield (ΦΔ)” value [5] was 0.60. The “Emission lifetime τ after incubation with BCN-OH” value [6] was 0.37 μs, the “λem after incubation with BCN-OH” value [6] was 631 nm and the “Emission lifetime τ after photoirradiation” value [7] was 0.29 μs. It also gave a λem after photoirradiation [7] of 648 nm, a λem ([2]; CH3CN, 298 K) of 631 nm and a τo ([2]; CH3CN, 298 K) of 0.60 μs. It also gave a τo ([2]; EtOH/MeOH (4:1) glass, 77 K) of 4.38 μs, a Φem [2, 14] of 0.002 and a λem [2, 14] of 650 nm. For the same substance, the τo [2, 14] was 0.18 μs, the “PI (IC50,dark/IC50,light)” value [3] was 138 and the IC50 [3] was 11 ± 1 µM. For the same substance, the “PI (IC50,dark/IC50,light)” value [4] was 150 and the IC50 [4] was 15 ± 1 µM.

With “[Ir(pqe)2(bpy-CONH-S-Tz-S-RGD)](CF3COO) [conjugate 1-RGD]” the “Amount of iridium per average cell” value [8, 15] was 0.25 fmol, the “Amount of iridium per average cell” value ([8]; − RGD) was 0.32 fmol and the “PI (IC50,dark/IC50,light)” value [1] was over 38. For the same substance, the IC50 [1] was over 50 µM, the “Cellular uptake efficiency after metabolic or endocytosis inhibitors” value ([9]; 2-deoxy-D-glucose and oligomycin, or NH4Cl or chloroquine) was “substantially reduced” and the “Amount of intracellular iridium at low temperature vs 37 °C” value ([9]; 4 °C) was “significantly decreased”. For the same substance, the “Internalisation after cation transporter inhibitor” value ([9]; tetraethylammonium chloride (1 mM) pretreatment) was “remained unaffected”, the “Population of apoptotic cells” value [10] was 98.28% and the “Amount of iridium per average cell” value [11, 15] was 0.030 fmol. For the same substance, the “Amount of iridium per average cell” value ([11]; − RGD) was 0.032 fmol, the “Emission lifetime τ after incubation with BCN-OH” value [6] was 0.33 μs and the “λem after incubation with BCN-OH” value [6] was 632 nm. The “Intracellular ROS (CM-H2DCFDA emission)” value ([12]; 450 nm 20 min vs dark) was “effective intracellular ROS generation”, the “Mitochondrial membrane potential (rhodamine 123 emission)” value ([12]; after 450 nm 20 min vs dark) was “significantly diminished in intensity” and the “Emission lifetime τ after photoirradiation” value [7] was 0.26 μs. The λem after photoirradiation [7] was 648 nm, the “Time to complete photodissociation of S,S-tetrazine moiety” value ([7]; steady-state irradiation at 450 nm, 298 K) was 20 min and the “Amount of iridium per average cell” value [13, 15] was 0.34 fmol. The “Amount of iridium per average cell” value ([13]; − RGD) was 0.70 fmol, the Φem ([2]; CH3CN, 298 K) was 0.003 and the λem ([2]; CH3CN, 298 K) was 631 nm. The τo ([2]; CH3CN, 298 K) was 0.58 μs, the τo ([2]; EtOH/MeOH (4:1) glass, 77 K) was 4.14 μs and the Φem [2, 14] was 0.001. For the same substance, the λem [2, 14] was 648 nm, the τo [2, 14] was 0.19 μs and the “PI (IC50,dark/IC50,light)” value [3] was 325. For the same substance, the IC50 [3] was 26 ± 1 µM and the “PI (IC50,dark/IC50,light)” value [4] was 236.

In the case of “[Ir(pqe)2(bpy-CONH-SCN)](PF6) [complex 3]”, the “PI (IC50,dark/IC50,light)” value [1] is reported as 88, the IC50 [1] is reported as 3.5 ± 0.2 µM and the “1O2 quantum yield (ΦΔ)” value [5] is reported as 0.81. For the same substance, the λem ([2]; CH3CN, 298 K) was 634 nm, the τo ([2]; CH3CN, 298 K) was 0.69 μs and the τo ([2]; EtOH/MeOH (4:1) glass, 77 K) was 4.79 μs. It also gave a Φem [2, 14] of 0.02, a λem [2, 14] of 648 nm and a τo [2, 14] of 0.35 μs. For the same substance, the “PI (IC50,dark/IC50,light)” value [3] was 135, the IC50 [3] was 2.7 ± 0.1 µM and the “PI (IC50,dark/IC50,light)” value [4] was 125. For the same substance, the IC50 [4] was 2.5 ± 0.1 µM.
